Assay results as given in ChEMBL document CHEMBL5696442, “Discovery of type II inhibitors of TGFβ-activated kinase 1 (TAK1) and mitogen-activated protein kinase kinase kinase kinase 2 (MAP4K2)” (J Med Chem, 2015).

Tests used:
[1] = target: Tyrosine-protein kinase Fes/Fps (Homo sapiens, UniProt P07332); assay: Inhibition of FES Lys1 labeling site in human Huh-7 cell lysate at 1 uM by KiNativ Profiling analysis relative to control; type: subcellular
[2] = target: Phosphatidylinositol 3-kinase catalytic subunit type 3 (Homo sapiens) (UniProt Q8NEB9); assay: Inhibition of PIK3C3 ATP labeling site in human A-375 cells at 5 uM by KiNativ Profiling analysis relative to control; type: cell-based
[3] = target: Calcium/calmodulin-dependent protein kinase type 1 (Homo sapiens) (UniProt Q14012); assay: Inhibition of CAMK1 alpha Lys1 labeling site in human A-375 cells at 5 uM by KiNativ Profiling analysis relative to control; type: cell-based
Method in brief: (§1)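 Intact A375 melanoma cells were treated with compound at 5 or 0.5 μM, then lysed. Lysate kinases were labeled with a lysine-reactive ATP or ADP-biotin probe (KiNativ). Inhibition is read as protection of each kinase labeling site from probe labeling.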

[4] = target: Cyclin-dependent kinase 2 (Homo sapiens) (UniProt P24941); assay: Inhibition of CDK2 Lys2 labeling site in human A-375 cells at 0.5 uM by KiNativ Profiling analysis relative to control; type: cell-based
Method in brief: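 Live A375 melanoma cells were treated with compound at 5 or 0.5 μM. The cells were then lysed, and the lysates were labeled with a lysine-reactive ATP or ADP-biotin acyl probe (KiNativ). Inhibition is the compound's protection of each kinase labeling-site peptide from probe labeling, relative to untreated control.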

[5] = target: Dual specificity mitogen-activated protein kinase kinase 2 (Homo sapiens) (UniProt P36507); assay: Inhibition of MAP2K2 Lys2 labeling site in human A-375 cells at 0.05 uM by KiNativ Profiling analysis relative to control; type: cell-based
[6] = target: Mitogen-activated protein kinase kinase kinase 4 (Homo sapiens) (UniProt Q9Y6R4); assay: Inhibition of MAP3K4 Lys2 labeling site in human A-375 cells at 0.5 uM by KiNativ Profiling analysis relative to control; type: cell-based
[7] = target: Serine/threonine-protein kinase 38 (Homo sapiens) (UniProt Q15208); assay: Inhibition of NDR1 Lys2 labeling site in human A-375 cells at 0.05 uM by KiNativ Profiling analysis relative to control; type: cell-based
[8] = target: T1, Ephrin type-B receptor 2 (Homo sapiens) (UniProt P29323); assay: Inhibition of EphB2 ACT labeling site in human A-375 cells at 0.5 uM by KiNativ Profiling analysis relative to control; type: cell-based
T1 sequence (whole entry): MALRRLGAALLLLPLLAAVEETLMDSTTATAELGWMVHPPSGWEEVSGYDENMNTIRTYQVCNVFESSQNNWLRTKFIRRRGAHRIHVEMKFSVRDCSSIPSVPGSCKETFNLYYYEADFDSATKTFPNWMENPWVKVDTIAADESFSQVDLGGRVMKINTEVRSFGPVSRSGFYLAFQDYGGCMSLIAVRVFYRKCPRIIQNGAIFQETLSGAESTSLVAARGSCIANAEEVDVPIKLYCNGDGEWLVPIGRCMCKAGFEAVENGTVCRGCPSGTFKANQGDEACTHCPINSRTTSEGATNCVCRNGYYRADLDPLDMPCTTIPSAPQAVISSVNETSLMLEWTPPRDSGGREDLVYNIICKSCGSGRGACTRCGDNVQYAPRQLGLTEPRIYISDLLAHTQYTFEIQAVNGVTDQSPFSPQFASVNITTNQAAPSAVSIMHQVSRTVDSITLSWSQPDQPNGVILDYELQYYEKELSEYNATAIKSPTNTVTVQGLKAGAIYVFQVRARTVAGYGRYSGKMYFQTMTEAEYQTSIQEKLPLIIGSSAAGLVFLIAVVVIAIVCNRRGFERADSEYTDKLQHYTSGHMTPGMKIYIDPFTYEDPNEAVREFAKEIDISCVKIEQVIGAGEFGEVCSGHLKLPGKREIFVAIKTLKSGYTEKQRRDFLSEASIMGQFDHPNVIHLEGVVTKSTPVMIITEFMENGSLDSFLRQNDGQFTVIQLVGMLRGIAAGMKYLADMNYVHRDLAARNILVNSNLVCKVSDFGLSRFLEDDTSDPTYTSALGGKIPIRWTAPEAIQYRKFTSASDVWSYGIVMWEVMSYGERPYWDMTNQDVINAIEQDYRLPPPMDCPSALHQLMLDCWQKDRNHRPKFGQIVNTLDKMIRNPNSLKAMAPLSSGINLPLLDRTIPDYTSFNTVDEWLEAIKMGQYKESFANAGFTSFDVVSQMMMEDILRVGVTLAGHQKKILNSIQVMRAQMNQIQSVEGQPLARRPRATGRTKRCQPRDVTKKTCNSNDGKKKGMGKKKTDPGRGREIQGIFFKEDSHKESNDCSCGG
Method in brief: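 Live A375 melanoma cells were treated with compound at 0.5 or 5 μM, then lysed. Lysates were labeled with a lysine-reactive ATP or ADP-biotin probe. The read-out was protection of each kinase probe-labeling site from labeling, relative to control.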

[9] = target: T2, Serine/threonine-protein kinase 3 (Homo sapiens) (UniProt Q13188); assay: Inhibition of MST2 Lys2 labeling site harbouring DIKAGNILLNTEGHAK in human A-375 cells at 0.5 uM by KiNativ Profiling analysis relative to control; type: cell-based
T2 sequence (whole entry): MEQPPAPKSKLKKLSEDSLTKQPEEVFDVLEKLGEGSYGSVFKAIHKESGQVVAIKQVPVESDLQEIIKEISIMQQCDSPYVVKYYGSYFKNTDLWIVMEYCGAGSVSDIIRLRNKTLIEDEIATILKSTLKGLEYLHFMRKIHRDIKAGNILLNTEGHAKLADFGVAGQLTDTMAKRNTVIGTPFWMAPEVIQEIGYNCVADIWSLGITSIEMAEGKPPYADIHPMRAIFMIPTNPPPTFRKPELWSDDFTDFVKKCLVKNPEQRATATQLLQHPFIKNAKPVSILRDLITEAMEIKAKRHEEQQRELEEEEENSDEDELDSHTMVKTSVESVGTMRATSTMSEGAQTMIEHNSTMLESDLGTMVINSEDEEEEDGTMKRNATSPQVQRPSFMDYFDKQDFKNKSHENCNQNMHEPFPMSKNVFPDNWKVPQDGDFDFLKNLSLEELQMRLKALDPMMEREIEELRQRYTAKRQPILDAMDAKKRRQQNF

[10] = target: Tyrosine-protein kinase ABL1 (Homo sapiens, UniProt P00519); assay: Inhibition of ABL ACT labeling site in human A-375 cells at 5 uM by KiNativ Profiling analysis relative to control; type: cell-based; method in brief: as §1
Chain of Tyrosine-protein kinase ABL1 (P00519 whole entry): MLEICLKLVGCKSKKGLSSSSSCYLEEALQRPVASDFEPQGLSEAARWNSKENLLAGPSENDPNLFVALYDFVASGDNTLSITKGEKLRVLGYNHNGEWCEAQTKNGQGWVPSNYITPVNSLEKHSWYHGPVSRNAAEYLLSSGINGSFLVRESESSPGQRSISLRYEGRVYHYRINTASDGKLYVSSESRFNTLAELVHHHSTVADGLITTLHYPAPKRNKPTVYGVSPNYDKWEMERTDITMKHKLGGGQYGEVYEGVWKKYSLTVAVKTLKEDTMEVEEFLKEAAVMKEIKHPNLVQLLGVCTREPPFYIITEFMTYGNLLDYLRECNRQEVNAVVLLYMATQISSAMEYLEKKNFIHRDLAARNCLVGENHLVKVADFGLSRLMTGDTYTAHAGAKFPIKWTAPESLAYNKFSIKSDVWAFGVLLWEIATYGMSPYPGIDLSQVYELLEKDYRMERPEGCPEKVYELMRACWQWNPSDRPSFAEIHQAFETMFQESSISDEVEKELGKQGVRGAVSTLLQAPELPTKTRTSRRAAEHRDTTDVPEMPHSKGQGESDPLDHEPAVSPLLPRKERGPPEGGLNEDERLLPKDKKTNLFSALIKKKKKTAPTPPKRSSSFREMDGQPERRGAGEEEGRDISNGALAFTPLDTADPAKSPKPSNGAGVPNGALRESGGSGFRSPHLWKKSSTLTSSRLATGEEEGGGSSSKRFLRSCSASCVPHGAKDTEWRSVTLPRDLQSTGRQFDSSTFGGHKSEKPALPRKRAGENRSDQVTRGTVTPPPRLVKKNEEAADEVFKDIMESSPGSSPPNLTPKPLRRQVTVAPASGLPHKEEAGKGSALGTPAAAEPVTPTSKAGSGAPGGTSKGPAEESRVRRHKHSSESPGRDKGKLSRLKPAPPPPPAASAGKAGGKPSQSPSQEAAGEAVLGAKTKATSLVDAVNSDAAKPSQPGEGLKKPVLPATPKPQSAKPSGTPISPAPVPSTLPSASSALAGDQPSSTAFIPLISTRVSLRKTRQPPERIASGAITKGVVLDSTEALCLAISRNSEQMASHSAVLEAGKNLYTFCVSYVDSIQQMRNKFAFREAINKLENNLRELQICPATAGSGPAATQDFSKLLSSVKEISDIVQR

Chain of Tyrosine-protein kinase Fes/Fps (P07332 whole entry): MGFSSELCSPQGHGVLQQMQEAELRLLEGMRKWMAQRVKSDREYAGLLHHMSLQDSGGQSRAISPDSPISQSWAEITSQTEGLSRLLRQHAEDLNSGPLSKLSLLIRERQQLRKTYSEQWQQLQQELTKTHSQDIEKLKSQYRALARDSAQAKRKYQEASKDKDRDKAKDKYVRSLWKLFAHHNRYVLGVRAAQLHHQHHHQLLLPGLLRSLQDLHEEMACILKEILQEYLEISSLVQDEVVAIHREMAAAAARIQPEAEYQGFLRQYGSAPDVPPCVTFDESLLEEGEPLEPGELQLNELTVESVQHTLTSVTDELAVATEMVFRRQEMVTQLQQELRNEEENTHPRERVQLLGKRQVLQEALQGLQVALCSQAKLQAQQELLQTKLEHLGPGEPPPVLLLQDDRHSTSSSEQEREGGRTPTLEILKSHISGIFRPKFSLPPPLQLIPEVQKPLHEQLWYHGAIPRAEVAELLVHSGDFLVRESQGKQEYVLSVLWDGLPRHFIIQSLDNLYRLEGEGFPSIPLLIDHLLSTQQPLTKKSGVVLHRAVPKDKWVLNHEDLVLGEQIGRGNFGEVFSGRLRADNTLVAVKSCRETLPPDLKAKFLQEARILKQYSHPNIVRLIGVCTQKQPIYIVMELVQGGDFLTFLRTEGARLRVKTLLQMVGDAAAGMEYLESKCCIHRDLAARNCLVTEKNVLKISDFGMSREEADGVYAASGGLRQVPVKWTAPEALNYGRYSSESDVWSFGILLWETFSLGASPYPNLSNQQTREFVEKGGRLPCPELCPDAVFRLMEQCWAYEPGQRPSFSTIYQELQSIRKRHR
Chain of Dual specificity mitogen-activated protein kinase kinase 2 (Homo sapiens) (P36507 whole entry): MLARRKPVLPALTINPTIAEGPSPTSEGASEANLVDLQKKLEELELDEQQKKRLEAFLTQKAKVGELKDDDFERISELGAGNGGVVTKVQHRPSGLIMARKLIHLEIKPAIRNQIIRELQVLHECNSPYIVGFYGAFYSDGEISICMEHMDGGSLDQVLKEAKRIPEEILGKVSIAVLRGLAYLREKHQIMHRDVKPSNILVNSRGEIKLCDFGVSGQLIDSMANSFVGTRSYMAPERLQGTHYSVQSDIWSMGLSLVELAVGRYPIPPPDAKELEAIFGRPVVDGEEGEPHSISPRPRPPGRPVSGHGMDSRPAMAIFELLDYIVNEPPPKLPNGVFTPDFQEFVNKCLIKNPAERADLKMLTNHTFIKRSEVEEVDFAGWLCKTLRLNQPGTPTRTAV
Chain of Phosphatidylinositol 3-kinase catalytic subunit type 3 (Homo sapiens) (Q8NEB9 whole entry): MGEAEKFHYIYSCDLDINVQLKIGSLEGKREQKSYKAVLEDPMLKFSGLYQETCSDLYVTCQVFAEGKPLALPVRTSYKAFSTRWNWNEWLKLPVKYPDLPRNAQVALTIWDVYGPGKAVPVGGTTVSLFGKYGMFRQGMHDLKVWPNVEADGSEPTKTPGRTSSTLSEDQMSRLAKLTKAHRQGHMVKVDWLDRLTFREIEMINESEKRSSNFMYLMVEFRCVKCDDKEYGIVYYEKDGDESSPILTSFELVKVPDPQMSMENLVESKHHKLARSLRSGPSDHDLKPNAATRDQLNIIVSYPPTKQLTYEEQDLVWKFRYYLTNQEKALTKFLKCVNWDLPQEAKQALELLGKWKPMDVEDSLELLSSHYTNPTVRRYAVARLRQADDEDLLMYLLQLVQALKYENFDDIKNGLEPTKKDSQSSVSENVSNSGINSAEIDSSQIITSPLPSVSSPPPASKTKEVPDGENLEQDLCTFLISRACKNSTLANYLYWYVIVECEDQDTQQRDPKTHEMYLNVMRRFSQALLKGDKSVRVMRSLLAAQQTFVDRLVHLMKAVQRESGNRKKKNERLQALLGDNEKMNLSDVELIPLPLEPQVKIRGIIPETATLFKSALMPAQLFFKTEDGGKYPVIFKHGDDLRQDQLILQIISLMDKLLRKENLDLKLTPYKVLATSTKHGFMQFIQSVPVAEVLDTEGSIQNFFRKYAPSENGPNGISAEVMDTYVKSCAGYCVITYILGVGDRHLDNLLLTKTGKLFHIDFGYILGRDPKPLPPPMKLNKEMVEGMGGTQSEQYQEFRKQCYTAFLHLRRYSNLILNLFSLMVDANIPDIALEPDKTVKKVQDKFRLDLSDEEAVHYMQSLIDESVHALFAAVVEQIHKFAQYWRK
Chain of Calcium/calmodulin-dependent protein kinase type 1 (Homo sapiens) (Q14012 whole entry, looked up): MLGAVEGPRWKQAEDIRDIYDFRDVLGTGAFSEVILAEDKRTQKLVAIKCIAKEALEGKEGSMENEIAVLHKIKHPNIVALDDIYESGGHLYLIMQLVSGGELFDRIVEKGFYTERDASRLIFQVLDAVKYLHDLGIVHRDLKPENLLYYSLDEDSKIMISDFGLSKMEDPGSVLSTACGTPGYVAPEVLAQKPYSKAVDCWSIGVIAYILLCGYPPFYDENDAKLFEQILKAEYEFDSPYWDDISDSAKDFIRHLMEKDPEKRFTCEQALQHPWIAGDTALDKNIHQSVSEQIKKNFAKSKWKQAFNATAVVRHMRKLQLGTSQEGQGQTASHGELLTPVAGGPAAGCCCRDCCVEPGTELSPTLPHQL
Chain of Serine/threonine-protein kinase 38 (Homo sapiens) (Q15208 2-465 limits assumed): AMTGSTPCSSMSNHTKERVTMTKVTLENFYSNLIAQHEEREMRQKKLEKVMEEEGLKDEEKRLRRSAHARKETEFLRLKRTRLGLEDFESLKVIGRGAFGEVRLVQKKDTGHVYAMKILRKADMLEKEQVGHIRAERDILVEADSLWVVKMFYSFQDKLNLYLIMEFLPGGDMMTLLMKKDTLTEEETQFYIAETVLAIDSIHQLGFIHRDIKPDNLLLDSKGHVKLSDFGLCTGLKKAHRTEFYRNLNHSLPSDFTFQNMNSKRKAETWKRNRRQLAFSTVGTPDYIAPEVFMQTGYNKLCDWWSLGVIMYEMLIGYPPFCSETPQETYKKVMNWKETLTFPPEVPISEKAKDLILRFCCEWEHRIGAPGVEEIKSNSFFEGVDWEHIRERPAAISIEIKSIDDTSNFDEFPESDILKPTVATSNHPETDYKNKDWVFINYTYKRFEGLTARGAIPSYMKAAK

SMILES	inhibition [1]	inhibition [2]	inhibition [3]	inhibition [4]	inhibition [5]	inhibition [6]	inhibition [7]	inhibition [8]	inhibition [9]	inhibition [10]
CNc1cc(Oc2cc(C(=O)Nc3cc(-n4cnc(C)c4)cc(C(F)(F)F)c3)ccc2C)ncn1	20%									
CNc1cc(Oc2cc(C(=O)Nc3cc(N4CCN(C)CC4)cc(C(F)(F)F)c3)ccc2C)ncn1	11.2%									
CCN1CCN(Cc2ccc(NC(=O)c3ccc(C)c(Oc4ccnc5[nH]ccc45)c3)cc2C(F)(F)F)CC1		40.5%	91.8%	4.5%	6.1%	1.2%	30%	-2.2%	-3.5%	> 98%
CCN1CCN(Cc2ccc(NC(=O)c3ccc(C)c(/C=C/c4cnc5[nH]ccc5c4OC)c3)cc2C(F)(F)F)CC1		35.1%	31.9%	19.4%	-8.3%	-4.4%	19.2%	55.5%	-9.8%	> 98%
